High-throughput results: PubChem BioAssay, The Scripps Research Institute Molecular Screening Center
NPY-Y1 PAM-ag: NPY-Y1 receptor potentiators or agonists, primary screen, cell-based. NPY-Y1 expressing cells, potentiator/agonist activation. activation, % at 3.6 µM. 220,000 compounds, 0.37% hits. AID 1304, 2008; in the data active means activation above about 33%, passing the limit was not always enough;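 further: cells stimulated with NPY at EC10 then isoproterenol at EC100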
NPY-Y1 antag: NPY-Y1 receptor antagonists, primary screen, cell-based. Neuropeptide Y receptor type 1 (Homo sapiens), P25929. HEK293-CNG Y1 cells, membrane potential fluorescence; NPY at EC95, then isoproterenol. inhibition, % at 3.6 µM. 200,000 compounds, 1% hits. AID 1040, 2008;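 active means inhibition above the campaign mean inhibition of all tested compounds plus 3 SD, cut at about 20% in these data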
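material = HEK293 cells with Y1 receptor plus CNG channel | also added = NPY 25 nM then isoproterenol 1 µM plus Ro 20-1724 25 µM | schedule = dye 3 h, compound 60 min room temperature, stimulation 45 min | measured by = membrane potential fluorescence | benchmarks = high control isoproterenol alone, low control NPY with isoproterenol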
NPY2 pot ag: NPY-Y2 potentiators or agonists, primary screen, cell-based; Neuropeptide Y receptor type 2 (Homo sapiens), P49146; cells expressing NPY-Y2, potentiator/agonist read-out; activation, % at 3.6 µM; 220,000 compounds, 0.45% hits; AID 1359, 2008; in the data active means activation above about 27%;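 further: cells stimulated with NPY near EC25 plus isoproterenol at EC100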
NPY Y2 blocker: NPY-Y2 receptor antagonists, primary screen, cell-based; 140,000 compounds, 0.99% hits; NPY-Y2 expressing cells, antagonist mode; inhibition, % at 2.7 µM
S1P4 ag: S1P4 receptor agonists, primary screen, cell-based; Sphingosine 1-phosphate receptor 4 (Homo sapiens), O95977; S1P4-expressing cell line, agonist reporter assay; activation, % at 4.98 µM; 220,000 compounds, 0.35% hits; in the data active means activation above about 11%
Target sequence (O95977 whole entry, looked up): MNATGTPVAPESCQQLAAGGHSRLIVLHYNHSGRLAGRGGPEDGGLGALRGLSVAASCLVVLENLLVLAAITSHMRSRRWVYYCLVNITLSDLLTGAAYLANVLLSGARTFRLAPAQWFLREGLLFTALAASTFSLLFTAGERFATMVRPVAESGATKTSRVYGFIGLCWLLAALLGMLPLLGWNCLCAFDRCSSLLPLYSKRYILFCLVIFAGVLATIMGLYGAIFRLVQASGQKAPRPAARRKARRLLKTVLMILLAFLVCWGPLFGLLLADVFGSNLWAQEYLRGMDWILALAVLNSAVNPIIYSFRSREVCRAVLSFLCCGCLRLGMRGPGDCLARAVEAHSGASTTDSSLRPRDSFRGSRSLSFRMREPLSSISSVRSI
S1P4 antagonist: S1P4 receptor antagonists, primary screen, cell-based | Sphingosine 1-phosphate receptor 4 (Homo sapiens), O95977 | S1P4-expressing cells, antagonist mode, reporter read-out | inhibition, % at 4.98 µM | 220,000 compounds, 0.26% hits | AID 1510, 2009; in the data active means inhibition above about 29%
NPY-Y1 ant conf: NPY-Y1 receptor antagonists, retest of hits, confirmation, HEK293-CNG cells, membrane potential fluorescence, triplicate. inhibition, % at 3.6 µM. shares compounds with NPY-Y1 antag. cAMP; NPY challenge against isoproterenol-raised cAMP. 1,200 compounds, 21% hits; in the data active means inhibition above about 20%
NPY-Y2 antag ct: NPY-Y2 receptor antagonists, selectivity check, confirmation, counter-screen for NPY-Y1 antagonist project, HEK293-CNG cells, membrane potential fluorescence, triplicate | shares compounds with NPY-Y1 antag | antagonism; cells given NPY, then isoproterenol | inhibition, % at 3.6 µM | 1,200 compounds, 28% hits | AID 1255, 2008
Hits are given with their value; 0 = inactive; - = no result given. Most compounds without a hit are left out; they make up all but 2.4% or so of the library. Unless noted, no stated cut-off is given here; in the data, active means inhibition above about 17%; inactive means the rest.

SMILES	NPY-Y1 PAM-ag	NPY-Y1 antag	NPY2 pot ag	NPY Y2 blocker	S1P4 ag	S1P4 antagonist	NPY-Y1 ant conf	NPY-Y2 antag ct
Cc1cc(C(C)(C)C)oc1C(=O)N(CC(=O)NC1CCCC1)c1ccc(F)cc1	0	27.4	0	0	0	0	0	0
Cc1nn(-c2ccccc2)c2sc(C(=O)O)cc12	0	25	0	0	0	0	22	0
O=C1CCC(C(=O)N2CCC(CO)(Cc3ccc(Cl)cc3)CC2)=NN1	0	0	0	-	0	0	-	-
Cc1cc(C)c[n+](C(C)C(=O)c2ccc(-c3ccccc3)cc2)c1 (configuration not stated)	0	0	0	0	0	0	-	-
CCN(CC)CCOC(=O)/C=C/c1ccccc1OC	0	21	0	0	0	0	0	0
O=C(Nc1ccc2c(c1)OCO2)c1cc(-c2cccnc2)nc2ccccc12	0	0	0	-	0	0	-	-
CCCOc1ccc(-c2nc(OC)c3ccccc3n2)cc1	0	20	0	0	0	0	0	18
CN(Cc1ccccc1)S(=O)(=O)c1ccc(Cl)c(C(=O)NCCc2ccccn2)c1	0	0	0	-	0	0	-	-
CCCCCC(=O)Nc1ccccc1N1CCN(c2ccccc2)CC1	0	22	0	0	0	0	0	0
CCOC(=O)C1(Cc2ccccc2)CCN(Cc2cccn2-c2cccnc2)CC1	0	30	0	-	0	0	0	0
O=c1c2ccccc2nc(-c2ccc(Br)cc2)n1Cc1ccccc1	0	24	0	0	0	0	21	32
CCN(CC)C(=O)C(=O)c1cccn1-c1cccc(OC)c1C#N	0	0	0	-	0	0	-	-
COc1ccc(-c2cc(-c3n[nH]c(=S)n3-c3ccccc3OC)[nH]n2)cc1	0	32.1	0	0	0	0	37.2	65.6
CC(NCc1ccc(-c2ccccc2)cc1)C(O)c1ccccc1 (configuration not stated)	0	20	0	0	0	0	0	29
CSc1nsc(SCC(=O)N2CCN(c3ccccc3)CC2)n1	0	29	0	0	0	0	0	0
CSc1cccc(NC(=O)CN(c2ccccc2)S(=O)(=O)N(C)C)c1	0	20.2	0	0	0	0	0	0
Cc1oc(-c2ccc(Cl)cc2)nc1CN1CCC(C(=O)NCCCN2CCOCC2)CC1	0	23	0	0	0	0	0	0
O=C1NCCN(Cc2ccoc2)C1CC(=O)N(CCO)Cc1ccccc1 (configuration not stated)	0	0	0	-	0	0	-	-
CC(C)CC(C(=O)NC1CCCC1)N(Cc1cccs1)C(=O)c1snc(C(N)=O)c1N (configuration not stated)	0	20.8	0	0	0	0	0	0
COc1ccc(-c2c[n+](CC(=O)OC3CC(C)CCC3C(C)C)c3n2CCC3)cc1 (configuration not stated)	0	75	0	-	0	0	61	35
Cc1cccc2sc(N(CCCN(C)C)C(=O)COc3ccc(Cl)cc3)nc12	0	0	0	-	0	0	-	-
O=C(c1ccc2c(c1)OCO2)N(CC1CCCO1)C1(C(=O)NC2CCCC2)CCCCC1 (configuration not stated)	0	30	0	0	0	0	0	0
C#CCNC(=O)C1=C[C@@H](c2ccc(C(F)(F)F)cc2)C[C@@H](OCCCCO)O1	0	0	0	-	0	0	-	-
COCCn1c(SCC(=O)Nc2ccc(Cl)cn2)nnc1-c1ccncc1	0	0	0	-	0	0	-	-
CCOC(=O)C1=NOC(COc2ccccc2C=O)C1 (configuration not stated)	0	0	0	-	0	0	-	-
SMILES	NPY-Y1 PAM-ag	NPY-Y1 antag	NPY2 pot ag	NPY Y2 blocker	S1P4 ag	S1P4 antagonist	NPY-Y1 ant conf	NPY-Y2 antag ct
CCOC(=O)C(=O)N1CCC(C(=O)OC)CC1	0	0	0	-	0	0	-	-
S=c1cnc2ccccc2[nH]1	0	0	0	-	0	0	-	-
Clc1ccc(-c2cc(COc3ccccc3)on2)cc1	0	0	0	-	0	0	-	-
Cc1ccccc1OCC(=O)Nc1cc(S(=O)(=O)N2CCCCC2)ccc1N1CCN(C)CC1	0	0	0	-	0	0	-	-
CCOc1ccc(C(=O)NCCC2=CCCCC2)cc1OCC	0	0	0	-	0	0	-	-
Cc1nn(C)cc1/C=N/NC(=O)Cn1nnc(N)n1	0	-	0	-	0	0	-	-
O=C(c1cc(-c2cccs2)on1)N1CCN(c2ccccc2)CC1	0	25	0	0	0	0	0	0
CN(C)CCC1Sc2ccccc2Oc2ccccc21 (configuration not stated)	0	26.8	0	0	0	0	0	0
Cc1[nH]c(=O)c(C#N)cc1-c1ccccc1	0	25.9	0	0	0	0	20.2	38.4
CCOC(=O)C(CO)(NC(C)=O)C(=O)OCC	0	25	0	0	0	0	0	0
C=CCN(CC=C)C(=S)NC(=O)c1ccc(C)c(Br)c1	0	0	0	0	0	0	-	-
O=C(Cn1ccc(C(F)(F)F)n1)N=Nc1c(O)[nH]c2ccccc12	0	38	0	-	0	0	36	40
Cc1nnc(SCC(=O)N(Cc2ccccc2)C(C)(C)C)[nH]c1=O	0	0	0	-	0	0	-	-
Cc1cccc(C)c1OCCn1nc(C(=O)O)c2ccccc2c1=O	0	23.7	0	0	0	0	0	23.3
Cc1nc(CCNC(=O)c2cccs2)cs1	0	0	0	0	0	0	-	-
C=COCCn1c(-c2nonc2N)nc2ccccc21	0	0	0	0	0	0	-	-
CC12CCC(C/C1=N\OC(=O)c1c(F)cccc1F)C2(C)C (configuration not stated)	0	-	0	-	0	0	-	-
CCOC(=O)c1c(NC(=O)c2ccco2)n(C2CCCCC2)c2nc3ccccc3nc12	0	24.7	0	0	0	0	0	0
Clc1cccc(Cl)c1CSc1nnc(/C=C/c2ccccc2)o1	0	23.3	0	0	0	0	0	0
Cc1cc2cc(C)c(NCCNC(=O)c3cccc(F)c3)nc2cc1C	0	39.7	0	-	0	0	28.3	0
